A short description of data set [1]: Relaxant activity in potassium depolarized guinea pig ileum longitudinal smooth muscle assessed as inhibition of calcium-induced contraction after 30 mins. It is filed as functional, tissue-based. Particulars: Cavia porcellus, 0.5 h.
For data set [2], the target named is T1, Cytochrome P450 1A2 (Homo sapiens, UniProt P05177).
T1 sequence (P05177 whole entry): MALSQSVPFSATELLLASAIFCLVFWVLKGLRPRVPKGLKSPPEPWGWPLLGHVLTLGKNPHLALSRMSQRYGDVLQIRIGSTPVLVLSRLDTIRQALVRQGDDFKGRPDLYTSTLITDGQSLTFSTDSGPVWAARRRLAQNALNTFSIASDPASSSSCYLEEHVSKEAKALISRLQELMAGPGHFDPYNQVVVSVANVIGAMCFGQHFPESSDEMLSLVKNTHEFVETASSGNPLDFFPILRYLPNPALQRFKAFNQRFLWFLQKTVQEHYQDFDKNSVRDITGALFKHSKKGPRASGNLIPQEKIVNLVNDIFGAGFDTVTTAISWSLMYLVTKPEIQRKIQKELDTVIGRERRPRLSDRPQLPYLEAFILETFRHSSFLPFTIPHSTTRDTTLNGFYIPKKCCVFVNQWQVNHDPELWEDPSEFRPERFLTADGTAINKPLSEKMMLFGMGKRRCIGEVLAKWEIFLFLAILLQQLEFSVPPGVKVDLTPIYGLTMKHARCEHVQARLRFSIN
Nature of the data set: Inhibition of CYP1A2 in human liver microsomes using phenacetin as substrate after 30 mins by LC-MS analysis. Background: Liver microsomes are a subcellular fraction often used to study metabolism.

Data set [3] is described as follows: in vitro. Particulars: human, liver microsomes.
Data set [4] deals with Cytochrome P450 2C9 (Homo sapiens, UniProt P11712). Put plainly: Inhibition of CYP2C9 in human liver microsomes using tolbutamide as substrate after 20 mins by LC-MS analysis.
Data set [5] has as its system Aorta. Nature of the data set: Vasorelaxant activity in potassium depolarized guinea pig aorta assessed as inhibition of calcium-induced contraction at 10^-4 M after 30 mins. It counts as functional, Cavia porcellus. More on the design: scale not given: the % may be the effect or the level left. A digest of the protocol: (§1)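 Guinea pig aortic strips depolarized with K+ (80 mM). Calcium-induced contraction measured; inhibition expressed as percent change from control, n = 3−5.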

The test system of data set [6] is Left cardiac atrium. Nature of the data set: Negative inotropic activity in potassium depolarized guinea pig left atrium assessed as reduction in developed tension after 30 mins. It counts as functional. Conditions: Cavia porcellus, 0.5 h. A digest of the protocol:
(§2)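 Guinea pig left atria electrically driven at 1 Hz. EC50 taken from log concentration−response curves by Litchfield and Wilcoxon probit analysis, n = 6−7. Not calculated when the maximum effect was below 50%.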

The nature of data set [7]: Half life in human liver microsomes assessed as CYP-mediated compound degradation at 1 uM by LC-MS analysis.
In data set [8] the target is Cytochrome P450 2D6 (Homo sapiens, UniProt P10635). Nature of the data set: Inhibition of CYP2D6 in human liver microsomes using dextromethorphan as substrate after 10 mins by LC-MS analysis.
Data set [9] deals with Cytochrome P450 2C19 (Homo sapiens, UniProt P33261). Nature of the data set: Inhibition of CYP2C19 in human liver microsomes using (S)-mephenytoin as substrate after 40 mins by LC-MS analysis.
For data set [10], the system named is Right cardiac atrium. Nature of the data set: Negative chronotropic activity in potassium depolarized guinea pig right atrium assessed as reduction in atrial rate at 50 uM after 30 mins. It counts as functional, Cavia porcellus. More on the design: scale not given: the % may be the effect or the level left.
In data set [11] the test system is Liver microsome. Nature of the data set: Stability in human liver microsomes at 1 uM after 2 to 60 mins by LC-MS analysis in absence of NADPH.
Data set [12] is described as follows: Relaxant activity in potassium depolarized guinea pig ileum longitudinal smooth muscle assessed as inhibition of calcium-induced contraction at 0.05 uM after 30 mins. It counts as functional, Cavia porcellus. More on the design: scale not given: the % may be the effect or the level left.
In data set [13] the test system is Left cardiac atrium. Put plainly: Negative inotropic activity in potassium depolarized guinea pig left atrium assessed as reduction in developed tension at 10^-6 M after 30 mins. It is filed as functional, Cavia porcellus. On the set-up: scale not given: the % may be the effect or the level left.
Data set [14] deals with Left cardiac atrium. Nature of the data set: Negative inotropic activity in potassium depolarized guinea pig left atrium assessed as reduction in developed tension at 10^-5 M after 30 mins. It counts as functional, Cavia porcellus. On the set-up: scale not given: the % may be the effect or the level left.
In data set [15] the test system is Left cardiac atrium. Nature of the data set: Potency index, ratio of diltiazem EC50 to compound EC50 for negative inotropic activity against potassium depolarized guinea pig left atrium.
Data set [16] concerns Aorta. Put plainly: Vasorelaxant activity in potassium depolarized guinea pig aorta assessed as inhibition of calcium-induced contraction at 50 uM after 30 mins. It counts as functional, Cavia porcellus. On the set-up: scale not given: the % may be the effect or the level left. In a few lines:
as §1

In data set [17] the test system is Left cardiac atrium. Nature of the data set: Negative inotropic activity in potassium depolarized guinea pig left atrium assessed as reduction in developed tension at 10^-5 M. On the set-up: scale not given: the % may be the effect or the level left. It is filed as functional, Cavia porcellus.
The subject of data set [18] is Left cardiac atrium. Nature of the data set: Negative inotropic activity in potassium depolarized guinea pig left atrium assessed as reduction in developed tension. It is filed as functional. Particulars: Cavia porcellus. A digest of the protocol:
as §2

The subject of data set [19] is Aorta. Put plainly: Vasorelaxant activity in potassium depolarized guinea pig aorta assessed as inhibition of calcium-induced contraction at 10^-6 M. It counts as functional, Cavia porcellus. On the set-up: scale not given: the % may be the effect or the level left. In a few lines: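 Guinea pig aortic strips depolarized with 80 mM K+, then contracted by calcium addition. The read-out is percent inhibition of the calcium-induced contraction, expressed as percent change from control, with n = 3–5.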

The subject of data set [20] is Left cardiac atrium. Put plainly: Negative inotropic activity in potassium depolarized guinea pig left atrium assessed as reduction in developed tension at 5 uM after 30 mins. It is filed as functional, Cavia porcellus. More on the design: scale not given: the % may be the effect or the level left.
A short description of data set [21]: Relaxant activity in potassium depolarized guinea pig ileum longitudinal smooth muscle assessed as inhibition of calcium-induced contraction at 10^-5 M after 30 mins. It counts as functional, Cavia porcellus. On the set-up: scale not given: the % may be the effect or the level left.
For data set [22], the system named is Right cardiac atrium. Nature of the data set: Negative chronotropic activity in potassium depolarized guinea pig right atrium assessed as reduction in atrial rate at 10^-5 M after 30 mins. It is filed as functional, Cavia porcellus. On the set-up: scale not given: the % may be the effect or the level left.
Data set [23] relates to Aorta. Nature of the data set: Vasorelaxant activity in potassium depolarized guinea pig aorta assessed as relaxation of calcium-induced contraction. Conditions: Cavia porcellus. It is filed as functional, tissue-based. In a few lines: as §1
Data set [24] deals with Left cardiac atrium. Put plainly: Negative inotropic activity in potassium depolarized guinea pig left atrium assessed as reduction in developed tension at 50 uM after 30 mins. It is filed as functional, Cavia porcellus. More on the design: scale not given: the % may be the effect or the level left.
Data set [25] relates to Right cardiac atrium. Put plainly: Negative chronotropic activity in potassium depolarized guinea pig right atrium assessed as reduction in atrial rate after 30 mins. It counts as functional. Particulars: Cavia porcellus, 0.5 h.
A short description of data set [26]: Relaxant activity in potassium depolarized guinea pig ileum longitudinal smooth muscle assessed as inhibition of calcium-induced contraction at 5 uM after 30 mins. More on the design: scale not given: the % may be the effect or the level left. It is filed as functional, Cavia porcellus.
For data set [27], the system named is Aorta. Nature of the data set: Vasorelaxant activity in potassium depolarized guinea pig aorta assessed as inhibition of calcium-induced contraction at 10^-4 M. It is filed as functional, Cavia porcellus. More on the design: scale not given: the % may be the effect or the level left. A digest of the protocol: as §1
Data set [28] relates to Right cardiac atrium. Nature of the data set: Negative chronotropic activity in potassium depolarized guinea pig right atrium assessed as reduction in atrial rate at 10^-6 M after 30 mins. It is filed as functional, Cavia porcellus. On the set-up: scale not given: the % may be the effect or the level left.

Cytochrome P450 2D6, sequence (P10635 whole entry): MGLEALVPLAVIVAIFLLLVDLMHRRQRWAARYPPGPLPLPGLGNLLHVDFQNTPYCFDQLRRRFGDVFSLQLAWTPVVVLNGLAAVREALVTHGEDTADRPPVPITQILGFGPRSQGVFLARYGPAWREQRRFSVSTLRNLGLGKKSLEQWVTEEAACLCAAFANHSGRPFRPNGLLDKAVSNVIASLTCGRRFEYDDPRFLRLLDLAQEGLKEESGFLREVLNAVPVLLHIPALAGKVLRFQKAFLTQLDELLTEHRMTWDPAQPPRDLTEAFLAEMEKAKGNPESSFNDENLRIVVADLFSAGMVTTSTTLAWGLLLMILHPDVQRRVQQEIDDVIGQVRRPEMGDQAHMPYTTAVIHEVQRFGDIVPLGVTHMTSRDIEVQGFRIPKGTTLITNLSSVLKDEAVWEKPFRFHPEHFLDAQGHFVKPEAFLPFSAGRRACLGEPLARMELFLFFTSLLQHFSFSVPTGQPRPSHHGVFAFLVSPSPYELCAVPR
Cytochrome P450 2C19, sequence (P33261 whole entry): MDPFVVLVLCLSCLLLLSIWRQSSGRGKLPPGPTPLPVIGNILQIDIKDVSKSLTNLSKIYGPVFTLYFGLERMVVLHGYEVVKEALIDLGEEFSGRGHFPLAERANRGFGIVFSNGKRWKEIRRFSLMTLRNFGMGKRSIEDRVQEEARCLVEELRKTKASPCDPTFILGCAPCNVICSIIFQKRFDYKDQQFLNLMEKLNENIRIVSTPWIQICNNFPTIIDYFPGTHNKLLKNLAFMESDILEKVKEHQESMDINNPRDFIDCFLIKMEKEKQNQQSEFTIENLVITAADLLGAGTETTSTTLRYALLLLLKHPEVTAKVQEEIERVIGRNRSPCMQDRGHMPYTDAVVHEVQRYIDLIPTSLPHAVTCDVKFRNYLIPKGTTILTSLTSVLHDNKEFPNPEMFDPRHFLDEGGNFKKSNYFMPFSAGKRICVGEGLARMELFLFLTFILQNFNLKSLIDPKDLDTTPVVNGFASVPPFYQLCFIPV
Cytochrome P450 2C9, sequence (P11712 whole entry): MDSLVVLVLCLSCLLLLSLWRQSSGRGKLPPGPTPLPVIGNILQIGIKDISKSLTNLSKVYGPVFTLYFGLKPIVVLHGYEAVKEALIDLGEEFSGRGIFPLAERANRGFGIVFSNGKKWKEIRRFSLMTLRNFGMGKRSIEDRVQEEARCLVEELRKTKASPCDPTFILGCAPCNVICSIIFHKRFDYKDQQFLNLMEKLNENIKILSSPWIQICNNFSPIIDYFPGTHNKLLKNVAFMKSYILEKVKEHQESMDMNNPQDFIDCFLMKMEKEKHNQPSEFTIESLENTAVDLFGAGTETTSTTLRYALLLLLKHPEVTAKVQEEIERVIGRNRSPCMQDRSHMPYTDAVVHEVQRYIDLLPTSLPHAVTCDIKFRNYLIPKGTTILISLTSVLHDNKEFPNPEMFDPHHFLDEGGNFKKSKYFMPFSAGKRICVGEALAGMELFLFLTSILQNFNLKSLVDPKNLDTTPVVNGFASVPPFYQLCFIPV

In general, IC50 refers to the concentration that gives 50% inhibition. The term microsomal CLint denotes the rate of metabolic loss divided by the concentration. The term EC50 denotes the concentration giving half of the maximal effect. Usually half-life stands for the time needed for the level to fall by half in the phase considered. On to `CCOC1(c2ccc(OC)cc2)SC=C(C)n2c1noc2=O` (stereo not given), for which the IC50 was found to be 17 nM in data set [1]; 5200 nM in data set [2]; 13600 nM in data set [4]; 12500 nM in data set [8]; 2500 nM in [9]. The same compound had a microsomal CLint at 1 µM in data set [3] of 278 µL/min/mg. The Activity was 29% in data set [5], 3% in [10], 86% in data set [12] and 76% in data set [13]. For the same compound, the EC50 in data set [6] turned out to be 22 nM. Moreover, the half-life at 1 µM in data set [7] was found to be 6 min. In data set [11], the Stability entry is listed as “Stable”.

Turning to `CC1=CSC(O)(c2ccccc2)c2noc(=O)n21` (stereo not given), the half-maximal effective concentration (EC50) in data set [6] stood at 230 nM. Further, the Activity amounted to 95% in data set [14], 14% in [10] and 4% in [16]. For the same compound, the “Ratio EC50” value in data set [15] was determined as 3.4.

Take `COC(=O)C1=C(C)NC(C)=C(C(=O)OC)C1c1ccccc1[N+](=O)[O-]` [NIFEDIPINE]: the Activity in [17] was 97%; in data set [19], 82%. Besides, the EC50 in [18] came out at 260 nM.

`COc1ccc(C2(O)Sc3ccccc3-n3c2noc3=O)cc1` (stereo not given): the EC50 in data set [6] was found to be 100 nM. The Activity in data set [10] is reported as 26%; in data set [16] it was 19%; in data set [13] it was 95%.

With `CCOC1(c2cccc(OC)c2)SC=C(C)n2c1noc2=O` (stereo not given), the Activity in data set [5] is 31%; in data set [20], 71%; in data set [10], 2%; in data set [21], 43%. The EC50 in data set [6] came to 38 nM.

As to `CCOC1(c2ccccc2OC)SC=C(C)n2c1noc2=O` (stereo not given), the results for the Activity in [5], in data set [20] and in data set [22] were 28%, 85% and 29%, respectively. In addition, in data set [6], the EC50 came out at 140 nM.

Turning to `COc1ccc(CCN(C)CCCC(C#N)(c2ccc(OC)c(OC)c2)C(C)C)cc1OC` (stereo not given), the Activity in [17] is 84%; in data set [19], 95%. Also, in [23], the IC50 was 380 nM. In addition, the EC50 in [18] is 610 nM.

As to `COc1ccccc1C1(O)SC=C(C)n2c1noc2=O` (stereo not given), the results for the Activity in data set [5], in data set [22] and in [24] were 25%, 11% and 94%, respectively. Also, the EC50 in [6] amounted to 930 nM.

A word on the EC30: it is the concentration needed for an effect of 30%. Turning to `COc1ccc([C@@H]2Sc3ccccc3N(CCN(C)C)C(=O)[C@@H]2OC(C)=O)cc1` [DILTIAZEM], in data set [1], the IC50 is 110 nM. Moreover, the EC30 in data set [25] was 70 nM. For the same compound, the Activity was 88% in data set [5]; 78% in data set [14]; 98% in data set [26]; 78% in data set [17]; 88% in [27]; 94% in data set [28].
